Assay results: ChEMBL document CHEMBL1131603, “Synthesis and biological activity of chimeric structures derived from the cytotoxic natural compounds dolastatin 10 and dolastatin 15” (J Med Chem, 1998)
Where a SMILES comes first, the peptide text is derived from it. [ ]: non-standard residue; d: D form. The star is where a group is joined. X2 = COC1=CC(=O)N(C(=O)[C@@H](O*)C(C)C)[C@H]1Cc1ccccc1; Dolaproine = CO[C@@H]([C@@H]1CCCN1)[C@@H](C)C(=O)O; NMe2Val = CC(C)[C@@H](C(=O)*)N(C)C; X1 = c1ccc(CC(N*)c2nccs2)cc1; NMeV = CN[C@H](C(=O)O)C(C)C

Legend:
MCF7 [1] = test: Inhibitory activity against growth of MCF-7 cell line; assay type: functional, cell-based; details: Homo sapiens
Summary of the method: (§1)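 For MCF7 cells, cultured in supplemented RPMI 1640 (10% fetal calf serum, 10 mM HEPES, pH 7.4), exposure ran 168 h to nine serial dilutions in triplicate. Viability was read by microculture tetrazolium assay. IC50 is the concentration halving optical density relative to untreated controls; ratio is compound IC50 over parent dolastatin IC50.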

Tubulin = Tubulin (Bos taurus, UniProt Q6B856+Q862L2+Q862F3); test: In vitro inhibition of tubulin polymerization measured as turbidity formed by centrifugation; assay type: protein assay
Summary of the method: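 Microtubule protein purified from bovine brain by assembly (37 °C)/disassembly (0 °C) cycles in MES buffer (pH 6.6) with glycerol and GTP; used at 2 mg/mL with 1 mM GTP. Compounds added in DMSO; assembly started by temperature jump from 4 to 37 °C and followed by turbidity at 350 nm. IC50 taken as concentration giving 50% inhibition of assembly rate.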

HT-29 [2] = test: Inhibitory activity against growth of HT-29 cell line; assay type: functional, cell-based; details: Homo sapiens
Summary of the method: (§2)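 HT-29 cells grown in RPMI 1640 with 10% fetal calf serum, 2 mM glutamine, antibiotics and 10 mM HEPES (pH 7.4). Exposed for 96 h to nine serial dilutions in triplicate; growth read by microculture tetrazolium assay. IC50 is the concentration lowering optical density 50% versus untreated controls; ratio is compound IC50 over parent dolastatin IC50.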

L1210 [3] = test: Inhibitory activity against growth of L1210 cell line; assay type: functional, cell-based; details: Mus musculus
Summary of the method: (§3)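 L1210 murine leukemia cells in RPMI 1640 with 10% fetal calf serum, 2 mM glutamine, antibiotics and 10 mM HEPES (pH 7.4). Treatment lasted 48 h at nine serial dilutions in triplicate, with a microculture tetrazolium read-out. IC50 gives 50% optical density reduction versus untreated cells; ratio is compound IC50 divided by parent dolastatin IC50.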

L1210 [4] = test: Selectivity was evaluated [Selectivity = IC50 / IC50 of Dolastatin] against L1210 cell line; assay type: functional, Mus musculus; summary of the method: as §3
MCF7 [5] = test: Selectivity was evaluated [Selectivity = IC50 / IC50 of Dolastatin] against MCF-7 cell line; assay type: functional, Homo sapiens; summary of the method: as §1
HT-29 [6] = test: Selectivity was evaluated [Selectivity = IC50 / IC50 of Dolastatin] against HT-29 cell line; assay type: functional, Homo sapiens; summary of the method: as §2

COC1=CC(=O)N(C(=O)[C@@H](OC(=O)[C@@H]2CCCN2C(=O)[C@@H]2CCCN2C(=O)[C@H](C(C)C)N(C)C(=O)[C@@H](NC(=O)[C@H](C(C)C)N(C)C)C(C)C)C(C)C)[C@H]1Cc1ccccc1 [DOLASTATIN 15] (NMe2Val-V[NMeV]PP-X2)
IC50 (MCF7 [1]): 0.04 nM | IC50 (Tubulin): 17000 nM | IC50 (HT-29 [2]): 0.29 nM | IC50 (L1210 [3]): 0.13 nM

CC[C@H](C)[C@@H]([C@@H](CC(=O)N1CCC[C@H]1C(=O)O[C@H](C(=O)N1C(=O)C=C(OC)[C@@H]1Cc1ccccc1)C(C)C)OC)N(C)C(=O)[C@@H](NC(=O)[C@H](C(C)C)N(C)C)C(C)C
IC50 (MCF7 [1]): 0.19 nM | IC50 (Tubulin): 3600 nM | IC50 (HT-29 [2]): 396 nM | Selectivity (L1210 [4]): 12 | IC50 (L1210 [3]): 1.58 nM | Selectivity (MCF7 [5]): 5 | Selectivity (HT-29 [6]): 1365

CC[C@]1(O)C[C@H]2CN(CCc3c([nH]c4ccccc34)[C@@](C(=O)OC)(c3cc4c(cc3OC)N(C=O)[C@H]3[C@@](O)(C(=O)OC)[C@H](OC(C)=O)[C@]5(CC)C=CCN6CC[C@]43[C@@H]65)C2)C1 [VINCRISTINE]
IC50 (MCF7 [1]): 0.84 nM | IC50 (Tubulin): 1800 nM | IC50 (HT-29 [2]): 2.06 nM | IC50 (L1210 [3]): 0.73 nM

CO[C@H]([C@@H](C)C(=O)NC(Cc1ccccc1)c1nccs1)[C@@H]1CCCN1C(=O)[C@@H]1CCCN1C(=O)[C@H](C(C)C)N(C)C(=O)[C@@H](NC(=O)[C@H](C(C)C)N(C)C)C(C)C (some centres undefined) (NMe2Val-V[NMeV]P[Dolaproine]-X1)
IC50 (MCF7 [1]): 2.48 nM | IC50 (Tubulin): 13000 nM | IC50 (HT-29 [2]): 11.4 nM | Selectivity (L1210 [4]): 90 | IC50 (L1210 [3]): 2.72 nM | Selectivity (MCF7 [5]): 83 | Selectivity (HT-29 [6]): 190

CC[C@H](C)[C@@H]([C@@H](CC(=O)N1CCC[C@H]1[C@H](OC)[C@@H](C)C(=O)N[C@@H](Cc1ccccc1)c1nccs1)OC)N(C)C(=O)[C@@H](NC(=O)[C@H](C(C)C)N(C)C)C(C)C [DOLASTATIN-10]
IC50 (MCF7 [1]): 0.03 nM | IC50 (Tubulin): 2200 nM
